Assay results reported in ChEMBL document CHEMBL1649131, “Tigecycline therapy significantly reduces the concentrations of inflammatory pulmonary cytokines and chemokines in a murine model of Mycoplasma pneumoniae pneumonia” (Antimicrob Agents Chemother, 2009).
≈ marks a conversion by molar mass, not a printed value. Calls of active or inactive are those of the source. The calls are words filed in the database; no cut-off is given here.

Legend:
[1] = tested on: Mus musculus; assay: Immunological activity in BALB/c mouse infected with Mycoplasma pneumoniae ATCC 29342 assessed as decrease in IL-4 level in bronchoalveolar lavage fluid at 10 mg/kg, sc on first day followed by regimen of 5 mg/kg for 5 days measured after 3 days; assay type: functional, organism-based
How it was run: (§1)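 In BALB/c females infected intranasally with 10^7 CFU M. pneumoniae, sc dosing ran daily from day 1: 10 mg/kg first, then 5 mg/kg; saline placebo. BAL (500 µl SP4 broth via trachea) was collected ~24 h after the last dose at 1, 3 or 6 days of therapy, and cytokine/chemokine concentrations were measured, given as mean ± SD. There were 10 mice/group per time point; t test and two-way ANOVA were used, P<0.05.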

[2] = tested on: Mus musculus; assay: Immunological activity in BALB/c mouse infected with Mycoplasma pneumoniae ATCC 29342 assessed as decrease in IL1-beta level in bronchoalveolar lavage fluid at 10 mg/kg, sc on first day followed by regimen of 5 mg/kg for 5 days measured after 1 days; assay type: functional, organism-based; how it was run: as §1
[3] = tested on: Mus musculus; assay: Immunological activity in BALB/c mouse infected with Mycoplasma pneumoniae ATCC 29342 assessed as decrease in IL-6 level in bronchoalveolar lavage fluid at 10 mg/kg, sc on first day followed by regimen of 5 mg/kg for 5 days measured after 3 days; assay type: functional, organism-based; how it was run: as §1
[4] = tested on: Mus musculus; assay: Immunological activity in BALB/c mouse infected with Mycoplasma pneumoniae ATCC 29342 assessed as decrease in IL-12 level in bronchoalveolar lavage fluid at 10 mg/kg, sc on first day followed by regimen of 5 mg/kg for 5 days measured after 3 days; assay type: functional, organism-based; how it was run: as §1
[5] = tested on: Mycoplasmoides pneumoniae; assay: Antimicrobial activity against Mycoplasma pneumoniae ATCC 29342 infected in BALB/c mouse assessed as decrease in bacterial infection-induced parenchymal cell histopathology at 10 mg/kg, sc on first day followed by regimen of 5 mg/kg for 5 days measured after 3 days; assay type: functional, organism-based; conditions: M129
How it was run: (§2)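 Infected BALB/c mice (2-month-old females, intranasal 10^7 CFU M. pneumoniae, day 0) dosed sc daily from day 1: 10 mg/kg then 5 mg/kg, saline vehicle/placebo. Lungs with trachea fixed in 10% buffered formalin ~24 h after last dose, whole-mount paraffin sections stained H&E and scored for histopathology (HPS) and parenchymal pneumonia subscore; 10 mice/group per time point, two experiments; two-way ANOVA and t test.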

[6] = tested on: Mycoplasmoides pneumoniae; assay: Antimicrobial activity against Mycoplasma pneumoniae ATCC 29342 infected in BALB/c mouse assessed as decrease in bacterial count in bronchoalveolar lavage fluid at 10 mg/kg, sc on first day followed by regimen of 5 mg/kg for 5 days measured after 6 days; assay type: functional, organism-based; conditions: M129
How it was run: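 Female BALB/c mice, 2 months old, inoculated intranasally once (day 0) with 10^7 CFU M. pneumoniae in 50 µl SP4 broth under isoflurane. From day 1, sc once daily for 6 days: 10 mg/kg day 1, then 5 mg/kg, in sterile 0.9% NaCl; saline placebo. BAL with 500 µl SP4 broth ~24 h after last dose; undiluted and 10-fold dilutions plated on SP4 agar at 37°C; colonies counted as log10 CFU/ml; 10 mice/group, two experiments.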

[7] = tested on: Mus musculus; assay: Immunological activity in BALB/c mouse infected with Mycoplasma pneumoniae ATCC 29342 assessed as decrease in IP-10 level in bronchoalveolar lavage fluid at 10 mg/kg, sc on first day followed by regimen of 5 mg/kg for 5 days measured after 3 days; assay type: functional, organism-based; how it was run: as §1
[8] = Cmax in human serum at […] followed by regimen of […] for every 12 hrs; assay type: ADME, organism-based; parameters: route intravenous
[9] = tested on: Mus musculus; assay: Immunological activity in BALB/c mouse infected with Mycoplasma pneumoniae ATCC 29342 assessed as decrease in IL-10 level in bronchoalveolar lavage fluid at 10 mg/kg, sc on first day followed by regimen of 5 mg/kg for 5 days measured after 3 days; assay type: functional, organism-based; how it was run: as §1
[10] = Ratio of AUC in human alveolar cells to AUC in human serum at […] followed by […] regimen for every 12 hrs; assay type: ADME, organism-based, Pneumocyte; conditions: read-out: Ratio AUC
[11] = tested on: Mus musculus; assay: Immunological activity in BALB/c mouse infected with Mycoplasma pneumoniae ATCC 29342 assessed as decrease in IL-2 level in bronchoalveolar lavage fluid at 10 mg/kg, sc on first day followed by regimen of 5 mg/kg for 5 days measured after 3 days; assay type: functional, organism-based; how it was run: as §1
[12] = tested on: Mus musculus; assay: Immunological activity in BALB/c mouse infected with Mycoplasma pneumoniae ATCC 29342 assessed as decrease in INF-gamma level in bronchoalveolar lavage fluid at 10 mg/kg, sc on first day followed by regimen of 5 mg/kg for 5 days measured after 6 days; assay type: functional, organism-based; how it was run: as §1
[13] = tested on: Mus musculus; assay: Immunological activity in BALB/c mouse infected with Mycoplasma pneumoniae ATCC 29342 assessed as decrease in KC level in bronchoalveolar lavage fluid at 10 mg/kg, sc on first day followed by regimen of 5 mg/kg for 5 days measured after 3 days; assay type: functional, organism-based; how it was run: as §1
[14] = AUC in mouse pneumoniae model at 5 mg/kg; assay type: ADME, organism-based; parameters: dose 5 mg/kg; conditions: in vivo
[15] = tested on: Mus musculus; assay: Immunological activity in BALB/c mouse infected with Mycoplasma pneumoniae ATCC 29342 assessed as decrease in IL-12 level in bronchoalveolar lavage fluid at 10 mg/kg, sc on first day followed by regimen of 5 mg/kg for 5 days measured after 6 days; assay type: functional, organism-based; how it was run: as §1
[16] = tested on: Mus musculus; assay: Immunological activity in BALB/c mouse infected with Mycoplasma pneumoniae ATCC 29342 assessed as decrease in MCP-1 level in bronchoalveolar lavage fluid at 10 mg/kg, sc on first day followed by regimen of 5 mg/kg for 5 days measured after 3 days; assay type: functional, organism-based; how it was run: as §1
[17] = tested on: Mus musculus; assay: Immunological activity in BALB/c mouse infected with Mycoplasma pneumoniae ATCC 29342 assessed as decrease in IL1-beta level in bronchoalveolar lavage fluid at 10 mg/kg, sc on first day followed by regimen of 5 mg/kg for 5 days measured after 6 days; assay type: functional, organism-based; how it was run: as §1
[18] = tested on: Mus musculus; assay: Immunological activity in BALB/c mouse infected with Mycoplasma pneumoniae ATCC 29342 assessed as decrease in INF-gamma level in bronchoalveolar lavage fluid at 10 mg/kg, sc on first day followed by regimen of 5 mg/kg for 5 days measured after 3 days; assay type: functional, organism-based; how it was run: as §1
[19] = Ratio of Cmax in human lung to Cmax in human serum at […] followed by […] regimen for every 12 hrs; assay type: ADME, organism-based
[20] = tested on: Mus musculus; assay: Immunological activity in BALB/c mouse infected with Mycoplasma pneumoniae ATCC 29342 assessed as decrease in IL1-beta level in bronchoalveolar lavage fluid at 10 mg/kg, sc on first day followed by regimen of 5 mg/kg for 5 days measured after 3 days; assay type: functional, organism-based; how it was run: as §1
[21] = tested on: Mus musculus; assay: Immunological activity in BALB/c mouse infected with Mycoplasma pneumoniae ATCC 29342 assessed as decrease in TNFalpha level in bronchoalveolar lavage fluid at 10 mg/kg, sc on first day followed by regimen of 5 mg/kg for 5 days measured after 3 days; assay type: functional, organism-based; how it was run: as §1
[22] = tested on: Mycoplasmoides pneumoniae; assay: Antimicrobial activity against Mycoplasma pneumoniae ATCC 29342 infected in BALB/c mouse assessed as decrease in bacterial infection-induced lung histopathology at 10 mg/kg, sc on first day followed by regimen of 5 mg/kg for 5 days measured after 3 days; assay type: functional, organism-based; conditions: M129; how it was run: as §2
[23] = tested on: Mus musculus; assay: Immunological activity in BALB/c mouse infected with Mycoplasma pneumoniae ATCC 29342 assessed as decrease in granulocyte-macrophage colony stimulating factor level in bronchoalveolar lavage fluid at 10 mg/kg, sc on first day followed by regimen of 5 mg/kg for 5 days measured after 3 days; assay type: functional, organism-based; how it was run: as §1
[24] = tested on: Mus musculus; assay: Immunological activity in BALB/c mouse infected with Mycoplasma pneumoniae ATCC 29342 assessed as decrease in IL-5 level in bronchoalveolar lavage fluid at 10 mg/kg, sc on first day followed by regimen of 5 mg/kg for 5 days measured after 3 days; assay type: functional, organism-based; how it was run: as §1
[25] = tested on: Mus musculus; assay: Immunological activity in BALB/c mouse infected with Mycoplasma pneumoniae ATCC 29342 assessed as decrease in MIG level in bronchoalveolar lavage fluid at 10 mg/kg, sc on first day followed by regimen of 5 mg/kg for 5 days measured after 1 days; assay type: functional, organism-based; how it was run: as §1
[26] = tested on: Mus musculus; assay: Immunological activity in BALB/c mouse infected with Mycoplasma pneumoniae ATCC 29342 assessed as decrease in MIG level in bronchoalveolar lavage fluid at 10 mg/kg, sc on first day followed by regimen of 5 mg/kg for 5 days measured after 6 days; assay type: functional, organism-based; how it was run: as §1
[27] = AUC (0 to 24 hrs) in human serum at […] followed by regimen of […] for every 12 hrs; assay type: ADME, organism-based; parameters: time < 24 hr, route intravenous
[28] = tested on: Mus musculus; assay: Immunological activity in BALB/c mouse infected with Mycoplasma pneumoniae ATCC 29342 assessed as decrease in MIG level in bronchoalveolar lavage fluid at 10 mg/kg, sc on first day followed by regimen of 5 mg/kg for 5 days measured after 3 days; assay type: functional, organism-based; how it was run: as §1
[29] = tested on: Mus musculus; assay: Immunological activity in BALB/c mouse infected with Mycoplasma pneumoniae ATCC 29342 assessed as decrease in INF-gamma level in bronchoalveolar lavage fluid at 10 mg/kg, sc on first day followed by regimen of 5 mg/kg for 5 days measured after 1 days; assay type: functional, organism-based; how it was run: as §1
[30] = tested on: Mus musculus; assay: Immunological activity in BALB/c mouse infected with Mycoplasma pneumoniae ATCC 29342 assessed as decrease in MIP-1alpha level in bronchoalveolar lavage fluid at 10 mg/kg, sc on first day followed by regimen of 5 mg/kg for 5 days measured after 3 days; assay type: functional, organism-based; how it was run: as §1
[31] = tested on: Mycoplasmoides pneumoniae; assay: Antimicrobial activity against Mycoplasma pneumoniae by agar dilution method; assay type: functional
[32] = tested on: Mus musculus; assay: Immunological activity in BALB/c mouse infected with Mycoplasma pneumoniae ATCC 29342 assessed as decrease in IL-12 level in bronchoalveolar lavage fluid at 10 mg/kg, sc on first day followed by regimen of 5 mg/kg for 5 days measured after 1 days; assay type: functional, organism-based; how it was run: as §1

Cmax [8]: 630 ng/mL
Kp at 12 h [10]: 78
AUC [14]: 2900 ng·h/mL
Kp at 12 h [19]: 8.6
AUC at 24 h [27]: 4700 ng·h/mL
MIC [31]: 0.06 µg/mL (≈ 0.102 µM)
SMILES: CN(C)c1cc(NC(=O)CNC(C)(C)C)c(O)c2c1C[C@H]1C[C@H]3[C@H](N(C)C)C(O)=C(C(N)=O)C(=O)[C@@]3(O)C(O)=C1C2=O [TIGECYCLINE]
Activity [1]: inactive
Activity [2]: Active
Activity [3]: inactive
Activity [4]: Active
Activity [5]: Active
Activity [6]: Active
Activity [7]: Active
Activity [9]: inactive
Activity [11]: inactive
Activity [12]: Active
Activity [13]: inactive
Activity [15]: Active
Activity [16]: inactive
Activity [17]: Active
Activity [18]: Active
Activity [20]: Active
Activity [21]: Active
Activity [22]: Active
Activity [23]: inactive
Activity [24]: inactive
Activity [25]: Active
Activity [26]: Active
Activity [28]: Active
Activity [29]: Active
Activity [30]: Active
Activity [32]: Active
